# Key:
# A-375 = assay: Antiproliferative activity against human A-375 cells assessed as inhibition of cell growth incubated for 72 hrs by MTS assay; conditions: A-375, 72 h
# [1] = Antiproliferative activity against human EU-1 cells assessed as inhibition of cell growth incubated for 44 hrs by WST assay; format: functional, cell-based; conditions: EU-1, 44 h
# In short: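 Pediatric ALL-derived EU-1 cells grown in RPMI 1640 with 10% FBS, 2 mmol/L L-glutamine and penicillin/streptomycin at 37 °C, 5% CO2. Compounds given at graded concentrations for 44 h. WST (25 μg/well) then added for a further 4 h. OD read at 450 nm against a 620 nm reference, with cell-free wells for background.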
# MDA-MB-231 = assay: Antiproliferative activity against human MDA-MB-231 cells assessed as inhibition of cell growth incubated for 72 hrs by MTS assay; format: functional, cell-based; conditions: MDA-MB-231, 72 h
# In short: (§1)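 Cells seeded at 3,000–8,000 per well according to growth rate and incubated overnight. They were then exposed to compounds over 3 nM–100 μM for 72 h, four replicates per concentration. MTS added, 1.5 h in the dark at 37 °C, absorbance read at 490 nm. IC50 normalized to untreated cells and fitted by nonlinear regression.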
# CWR22R [2] = assay: Antiproliferative activity against human 22Rv1 cells assessed as inhibition of cell growth incubated for 72 hrs by MTS assay; format: functional, cell-based; conditions: 22Rv1, 72 h
# In short: as §1
# CWR22R [3] = assay: Inhibition of colony formation in human 22Rv1 cells assessed as reduction in number of clonogenic cells incubated for 14 days and subsequent media replacement with compound for every 3 days by crystal violet staining based microscopic analysis; format: functional, cell-based; conditions: dose 1-10 µM, time 14.0 day
# In short: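 22Rv1 cells in log phase were seeded at 2,000 per well and incubated 72 h. They were then treated with 1, 5 or 10 μM for 14 days, with medium ± compound renewed every 3 days. Colonies were fixed in cold methanol, stained with 0.5% crystal violet and counted microscopically. Run in triplicate; area expressed relative to vehicle (100%) as mean ± SEM of three biological replicates.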
Structure (SMILES),IC50 (A-375) [µM],IC50 [1] [µM],IC50 (MDA-MB-231) [µM],IC50 (CWR22R [2]) [µM],inhibition (CWR22R [3])
CC(=O)c1cccc(S(=O)(=O)Nc2ccc3c(c2)C2OCCC2C(c2ccc(C(=O)C(C)C)cc2)N3)c1 (configuration not stated),4.7,0.7,2,7.7,
O=S(=O)(Nc1ccc(C(F)(F)F)c(C(F)(F)F)c1)c1ccc2c(c1)C1OCCC1C(C1CCCCC1)N2 (configuration not stated),> 10,> 10,> 10,,
CC(=O)Nc1ccc(C2Nc3ccc(S(=O)(=O)Nc4ccc(C)c(C)c4)cc3C3OCCC23)cc1 (configuration not stated),8.1,4.5,5.1,> 10,
Cc1ccc(NS(=O)(=O)c2ccc3c(c2)C2OCCC2C(C2CCOCC2)N3)cc1C (configuration not stated),12.1,1.6,3,> 10,
CC1CCC(NS(=O)(=O)c2ccc3c(c2)C2OCCC2C(C2CCCCC2)N3)CC1 (configuration not stated),7.5,1.9,2.4,> 10,
Cc1ccc(NS(=O)(=O)c2ccc3c(c2)C2OCCC2C(c2ccc4c(c2)CCO4)N3)cc1C (configuration not stated),4.6,> 10,3.2,> 10,
Cc1ccc(NS(=O)(=O)c2ccc3c(c2)C2OCCC2C(c2c[nH]c4ccccc24)N3)cc1C (configuration not stated),> 10,9.2,> 10,,
Cc1cc(NS(=O)(=O)c2ccc3c(c2)C2OCCC2C(C2CCCCC2)N3)ccc1C(F)(F)F (configuration not stated),> 10,3.3,> 10,,
Cc1ccc(S(=O)(=O)Nc2ccc3c(c2)C2OCCC2C(c2ccc(C(=O)C(C)C)cc2)N3)cc1C (configuration not stated),2.5,0.6,1.3,4,
CN(C)c1cccc(NS(=O)(=O)c2ccc3c(c2)C2OCCC2C(C2CCCCC2)N3)c1 (configuration not stated),1.8,4,1.1,> 10,
CCc1cccc(NS(=O)(=O)c2ccc3c(c2)C2OCCC2C(c2ccc(C(=O)C(C)C)cc2)N3)c1 (configuration not stated),3.2,2.1,1.5,1.1,
CC(C)[C@@H](CS(=O)(=O)C(C)C)N1C(=O)[C@@](C)(CC(=O)O)C[C@H](c2cccc(Cl)c2)[C@H]1c1ccc(Cl)cc1 [NAVTEMADLIN],0.6,0.9,> 10,0.3,
CCC(=O)c1cccc(NS(=O)(=O)c2ccc3c(c2)C2OCCC2C(c2ccc(C(=O)C(C)C)cc2)N3)c1 (configuration not stated),1.3,1.5,1.9,3.5,
Cc1ccc(NS(=O)(=O)c2ccc3c(c2)C2OCCC2C(C2CCCCC2)N3)cc1C (configuration not stated),9.8,0.8,5.7,> 10,
O=S(=O)(Nc1ccc2c(c1)CCCC2)c1ccc2c(c1)C1OCCC1C(C1CCCCC1)N2 (configuration not stated),> 10,2.3,2.2,> 10,
Cc1ccc(NS(=O)(=O)c2ccc3c(c2)C2OCCC2C(c2ccc(C(=O)C(C)C)cc2)N3)cc1C (configuration not stated),2.2,0.5,2.2,5.3,Dose-Dependent Effect
CC(=O)c1cccc(NS(=O)(=O)c2ccc3c(c2)C2OCCC2C(c2cccc(C(C)=O)c2)N3)c1 (configuration not stated),2.5,1,2.2,> 10,

Structure (SMILES),IC50 (A-375) [µM],IC50 [1] [µM],IC50 (MDA-MB-231) [µM],IC50 (CWR22R [2]) [µM],inhibition (CWR22R [3])
O=S(=O)(Nc1ccc(Br)c(Br)c1)c1ccc2c(c1)C1OCCC1C(C1CCCCC1)N2 (configuration not stated),> 10,5.1,> 10,,
CC(C)C(=O)c1ccc(C2Nc3ccc(S(=O)(=O)Nc4cccc(C(C)C)c4)cc3C3OCCC23)cc1 (configuration not stated),2.2,6.5,1.1,2.1,
O=S(=O)(Nc1ccccc1)c1ccc2c(c1)C1OCCC1C(C1CCCCC1)N2 (configuration not stated),> 10,2.6,> 10,,
CC(C)C(=O)c1ccc(C2Nc3ccc(S(=O)(=O)Nc4ccc5c(c4)COC5=O)cc3C3OCCC23)cc1 (configuration not stated),> 10,3.8,3.8,,
CC(=O)c1cccc(NS(=O)(=O)c2ccc3c(c2)C2OCCC2C(c2ccccc2)N3)c1 (configuration not stated),0.9,1.3,0.9,> 10,
CC(=O)N1CCC(C2Nc3ccc(S(=O)(=O)Nc4ccc(C)c(C)c4)cc3C3OCCC32)CC1 (configuration not stated),> 10,> 10,> 10,,
Cc1ccc(NS(=O)(=O)c2ccc3c(c2)C2OCCC2C(C2CCN(C(=O)OC(C)(C)C)CC2)N3)cc1C (configuration not stated),0.7,1.4,1.1,> 10,
CC(=O)c1cccc(NS(=O)(=O)c2ccc3c(c2)C2OCCC2C(c2ccc4c(c2)CCO4)N3)c1 (configuration not stated),1.3,7.2,1.1,6.3,
CC(=O)c1ccc(NS(=O)(=O)c2ccc3c(c2)C2OCCC2C(c2ccc(C(=O)C(C)C)cc2)N3)cc1 (configuration not stated),2,1.5,2.1,3.3,
CC(=O)c1cccc(NS(=O)(=O)c2ccc3c(c2)C2OCCC2C(c2ccc(C(C)C)cc2)N3)c1 (configuration not stated),1.9,0.6,0.6,> 10,
CC(C)C(=O)c1ccc(C2Nc3ccc(S(=O)(=O)Nc4ccc5c(c4)OCO5)cc3C3OCCC23)cc1 (configuration not stated),5.9,5.3,3.3,7.9,
O=S(=O)(Nc1ccc(Cl)c(Cl)c1)c1ccc2c(c1)C1OCCC1C(C1CCCCC1)N2 (configuration not stated),> 10,1.8,> 10,,
CN[C@@H](C)C(=O)N[C@H](C(=O)N1CCC[C@H]1C(=O)Nc1snnc1-c1ccccc1)C1CCCCC1 [GDC-0152],,0.8,,,
CC(C)C(=O)c1ccc(C2Nc3ccc(S(=O)(=O)Nc4cccc(N(C)C)c4)cc3C3OCCC23)cc1 (configuration not stated),0.9,7.5,1.6,0.7,
CC(C)C(=O)c1ccc(C2Nc3ccc(S(=O)(=O)Nc4cccc(C(C)(C)C)c4)cc3C3OCCC23)cc1 (configuration not stated),5.1,6.2,2,1.3,
CC(=O)c1cccc(NS(=O)(=O)c2ccc3c(c2)C2OCCC2C(C2CCCCC2)N3)c1 (configuration not stated),1.1,1.5,1,> 10,

# — ChEMBL document CHEMBL5321232, “Synthesis and biological evaluation of dual MDM2/XIAP inhibitors based on the tetrahydroquinoline scaffold” (Eur J Med Chem, 2023)
